Test results from ChEMBL document CHEMBL4052589, “Discovery of Imidazo[1,2-a]pyridine Ethers and Squaramides as Selective and Potent Inhibitors of Mycobacterial Adenosine Triphosphate (ATP) Synthesis” (J Med Chem, 2017).

Tested on: Mycobacterium tuberculosis
Test: Induction of membrane damage in Mycobacterium bovis BCG after 60 mins by DiOC2 probe-based fluorescence assay
Format: functional
Settings: variant bovis BCG, 1 h
Procedure, shortened: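 Cell-based assay. Mid-log phase BCG culture was pre-loaded with DiOC2 before compound exposure. Fluorescence was read as the red-shifted emission at 600 nm, which tracks membrane potential. CCCP served as the positive control, and IC50 was derived.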

SMILES	IC50 [µM]
c1ccc(OCCCOc2c(-c3ccccc3)nc3ccccn23)cc1	> 100
O=c1c(NCc2cnccn2)c(-c2ccc(N3CCOCC3)cc2)c1=O	> 100
Cc1ccc2nc(-c3ccc(F)cc3)c(OCCCNc3ccc(F)c(C)c3)n2c1	> 100
Cc1ccc2nc(-c3ccc(F)cc3)c(OCCCNc3ccc(F)c(C)n3)n2c1	> 100
Cc1ccc2nc(-c3ccccc3)c(OCCCOc3ccccc3)n2c1	> 100
O=c1c(NCc2ccccn2)c(-c2ccc(N3CCOCC3)cc2)c1=O	> 100
